# Assay results of several laboratories.
# Lines come from different studies, so protocols differ.
# Target: Serine/threonine-protein kinase Nek6 (NEK6, Homo sapiens, UniProt Q9HC98)
Compound,test,setting,endpoint,result
Cc1ccc(NC(=O)c2ccc(C)c(C(F)(F)F)c2)cc1C#Cc1nn(C2CCC(O)CC2)c2ncnc(N)c12 (centres unmarked),cell-free assay,10 µM,remaining signal,98%
CNC(=O)c1cc(Oc2ccc(NC(=O)Nc3ccc(Cl)c(C(F)(F)F)c3)cc2)ccn1,"enzyme activity, inhibitor",0.3 µM,inhibition,-13%
CN1CC(Oc2cnc(C#N)cc2-c2ccn3nc(NC(=O)C4CC4)cc3c2)C1,"enzyme activity, inhibitor",1 µM,inhibition,2%
Nc1ncnc2occ(-c3ccc(NC(=O)Nc4cc(C(F)(F)F)ccc4F)cc3)c12,"cell-free assay, inhibitor",20 µM,remaining signal,0.15%
CCCS(=O)(=O)Nc1ccc(F)c(C(=O)c2c[nH]c3ncc(-c4ccc(Cl)cc4)cc23)c1F,"enzyme activity, inhibitor",1 µM,inhibition,< 10%
CCCCN(CCCC)C(=O)CN1C[C@H](c2cc(OC)c3c(c2)OCO3)[C@@H](C(=O)O)[C@@H]1CC(C)(C)CCC,"cell-free assay, competition with immobilised ligand",1 µM,remaining binding,100%
CCN(CC)CCNC(=O)c1c(C)[nH]c(/C=C2\C(=O)Nc3ccc(F)cc32)c1C,"enzyme activity, inhibitor",0.3 µM,inhibition,-14%
FC(F)(F)Oc1cccc(-c2cnc3ccc(-c4ccncc4)nn23)c1,"enzyme activity, inhibitor, radiometric",1 µM,activity vs control,92%
CO[C@@H](C)c1c(Nc2ccc([C@H](N(C)C(=O)C3CCS(=O)(=O)CC3)C(F)(F)F)cc2)cnc2cc(Cl)nn12,"cell-free assay, competition with immobilised ligand",1 µM,remaining binding,97%
N#CCCc1ccc2c(c1)-c1[nH]c3ccc([N+](=O)[O-])cc3c1CC(=O)N2,cell-free assay,0.5 µM,remaining signal,101%
C[C@H](NC(=O)c1cnc2n1[C@](C)(Cc1ccc(C#N)cc1)C(=O)N2c1cc(Cl)c(F)c(Cl)c1)C(=O)NC1(c2ccccn2)CC1,"cell-free assay, competition with immobilised ligand",1 µM,remaining binding,100%
O=C1NC(=O)c2cc(Nc3ccc(F)cc3)c(Nc3ccc(F)cc3)cc21,cell-free assay,0.5 µM,remaining signal,109%
COc1cc2ncnc(Nc3ccc(Oc4ccccc4)c(C)c3C)c2cc1OC,"enzyme activity, inhibitor",1 µM,inhibition,8%
Cn1cc(Cl)c2c(Oc3c(F)cc(Nc4cc(Cl)nc(N)n4)cc3F)ccnc21,"cell-free assay, competition with immobilised ligand",0.1 µM,remaining binding,100%
